Active and inactive are the calls of the source. The rule behind the calls is not given here.
System: Human immunodeficiency virus
Test: Antiviral activity against multi-RT inhibitor-resistant HIV infected in human MT4 cells assessed as inhibition of viral p24 antigen production after 4 days by ELISA
Assay type: functional, organism-based
Settings: Human immunodeficiency virus 1, MT4, 96 h
How it was run: (§1)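 HIV-1 NL4-3 or RTMDR (multi-RT inhibitor-resistant) virus infected MT-4 cells at MOI 0.001 in 96-well culture. On day 4 post-infection, culture supernatants were collected and p24 was measured by ELISA. TI = IC50/EC50. Values are averages of at least three separate experiments. Top tested concentration 20 μM.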

Structure (SMILES) | EC50
Cc1cc(=O)oc2c([C@H](COC(=O)[C@@]34CC[C@@](C)(C(=O)O3)C4(C)C)OC(=O)[C@@]34CC[C@@](C)(C(=O)O3)C4(C)C)c(OC(C)C)ccc12 | 20 µM
Cc1cc(=O)oc2cc(OC(C)(C)[C@@H](COC(=O)[C@@]34CC[C@@](C)(C(=O)O3)C4(C)C)OC(=O)[C@@]34CC[C@@](C)(C(=O)O3)C4(C)C)ccc12 | 20 µM
CCc1cc(=O)c2ccc3c(c2o1)[C@@H](OC(=O)[C@@]12CC[C@@](C)(C(=O)O1)C2(C)C)[C@@H](OC(=O)[C@@]12CC[C@@](C)(C(=O)O1)C2(C)C)C(C)(C)O3 | 0.133 µM
Cc1cc(=O)oc2c([C@H](C)OC(=O)[C@@]34CC[C@@](C)(C(=O)O3)C4(C)C)c(OC(C)C)ccc12 | 20 µM

System: MT2
Test: Cytotoxicity against human MT2 cells after 6 days by XTT assay
Assay type: cell-based
Settings: MT2, 144 h

Structure (SMILES) | IC50
Cc1cc(=O)oc2c([C@H](COC(=O)[C@@]34CC[C@@](C)(C(=O)O3)C4(C)C)OC(=O)[C@@]34CC[C@@](C)(C(=O)O3)C4(C)C)c(OC(C)C)ccc12 | 39.2 µM
Cc1cc(=O)oc2c3c(ccc12)OC(C)(C)[C@H](OC(=O)[C@@]12CC[C@@](C)(C(=O)O1)C2(C)C)[C@@H]3OC(=O)[C@@]12CC[C@@](C)(C(=O)O1)C2(C)C | 39.2 µM
CC(=O)c1ccc2c(c1C)[C@@H](OC(=O)[C@@]13CC[C@@](C)(C(=O)O1)C3(C)C)[C@@H](OC(=O)[C@@]13CC[C@@](C)(C(=O)O1)C3(C)C)C(C)(C)O2 | 39.6 µM
Cc1cc(=O)oc2cc(OC(C)(C)[C@@H](COC(=O)[C@@]34CC[C@@](C)(C(=O)O3)C4(C)C)OC(=O)[C@@]34CC[C@@](C)(C(=O)O3)C4(C)C)ccc12 | 39.2 µM
CCOc1c(C(C)=O)ccc2c1[C@@H](OC(=O)[C@@]13CC[C@@](C)(C(=O)O1)C3(C)C)[C@@H](OC(=O)[C@@]13CC[C@@](C)(C(=O)O1)C3(C)C)C(C)(C)O2 | 39.6 µM
Cc1cc(=O)oc2c([C@H](C)OC(=O)[C@@]34CC[C@@](C)(C(=O)O3)C4(C)C)c(OC(C)C)ccc12 | 56.5 µM

System: Human immunodeficiency virus 1
Test: Antiviral activity against HIV1 3B infected in human MT2 cells assessed as inhibition of viral p24 antigen production after 6 days by ELISA
Assay type: functional, organism-based
Settings: Human immunodeficiency virus 1, 3B, MT2, 144 h
How it was run: (§2)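 Human T-cell MT-2 line kept with L-glutamine at 37 °C and 5% CO2. Compounds were dissolved in DMSO and screened at final 100, 20, 4 and 0.8 μg/mL, with a highest tested concentration of 20 μM. Medium was changed on days 1 and 4. Supernatant p24 was measured by antigen capture on day 6.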

EC50 | Structure (SMILES)
126 nM | Cc1cc(=O)oc2c3c(ccc12)OC(C)(C)[C@H](OC(=O)[C@@]12CC[C@@](C)(C(=O)O1)C2(C)C)[C@@H]3OC(=O)[C@@]12CC[C@@](C)(C(=O)O1)C2(C)C
190 nM | CCOc1c(C(C)=O)ccc2c1[C@@H](OC(=O)[C@@]13CC[C@@](C)(C(=O)O1)C3(C)C)[C@@H](OC(=O)[C@@]13CC[C@@](C)(C(=O)O1)C3(C)C)C(C)(C)O2
44 nM | Cc1cn([C@H]2CC(N=[N+]=[N-])[C@@H](CO)O2)c(=O)[nH]c1=O (single isomer, unassigned) [ZIDOVUDINE]

System: Human immunodeficiency virus 1
Test: Antiviral activity against HIV1 3B infected in […] assessed as inhibition of viral p24 antigen production at 20 uM after 6 days by ELISA
Assay type: functional, organism-based
Settings: not given
How it was run: as §2, with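 “μM. Wells received […] at 3 × 10^5 cells/mL plus HIV-1 IIIB inoculum of 125 TCID50.” for “μM.”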

Structure (SMILES) | inhibition
Cc1cc(=O)oc2c([C@H](COC(=O)[C@@]34CC[C@@](C)(C(=O)O3)C4(C)C)OC(=O)[C@@]34CC[C@@](C)(C(=O)O3)C4(C)C)c(OC(C)C)ccc12 | inactive
CC(=O)c1ccc2c(c1C)[C@@H](OC(=O)[C@@]13CC[C@@](C)(C(=O)O1)C3(C)C)[C@@H](OC(=O)[C@@]13CC[C@@](C)(C(=O)O1)C3(C)C)C(C)(C)O2 | inactive
Cc1cc(=O)oc2cc(OC(C)(C)[C@@H](COC(=O)[C@@]34CC[C@@](C)(C(=O)O3)C4(C)C)OC(=O)[C@@]34CC[C@@](C)(C(=O)O3)C4(C)C)ccc12 | inactive
Cc1cc(=O)oc2c([C@H](C)OC(=O)[C@@]34CC[C@@](C)(C(=O)O3)C4(C)C)c(OC(C)C)ccc12 | inactive

System: MT4
Test: Cytotoxicity against human MT4 cells after 4 days by XTT assay
Assay type: cell-based
Settings: MT4, 96 h

Structure (SMILES) | IC50
CCOc1ccc2c(C)cc(=O)oc2c1COC(=O)[C@@]12CC[C@@](C)(C(=O)O1)C2(C)C | 60.3 µM
Cc1cc(=O)oc2c([C@H](COC(=O)[C@@]34CC[C@@](C)(C(=O)O3)C4(C)C)OC(=O)[C@@]34CC[C@@](C)(C(=O)O3)C4(C)C)c(OC(C)C)ccc12 | 20 µM
Cc1cc(=O)oc2c(CN(C)C(=O)[C@@]34CC[C@@](C)(C(=O)O3)C4(C)C)c(OC(C)C)ccc12 | 56.6 µM
COc1ccc(N(Cc2c(OC(C)C)ccc3c(C)cc(=O)oc23)C(=O)[C@@]23CC[C@@](C)(C(=O)O2)C3(C)C)cc1 | 34.7 µM
Cc1cc(=O)oc2c(CNC(=O)[C@@]34CC[C@@](C)(C(=O)O3)C4(C)C)c(OC(C)C)ccc12 | 25 µM
Cc1cc(=O)oc2c(CSC(=O)[C@@]34CC[C@@](C)(C(=O)O3)C4(C)C)c(OC(C)C)ccc12 | 56.2 µM
COc1ccc2c(C)cc(=O)oc2c1COC(=O)[C@@]12CC[C@@](C)(C(=O)O1)C2(C)C | 62.4 µM
Cc1cc(=O)oc2cc(OC(C)(C)[C@@H](COC(=O)[C@@]34CC[C@@](C)(C(=O)O3)C4(C)C)OC(=O)[C@@]34CC[C@@](C)(C(=O)O3)C4(C)C)ccc12 | 20 µM
COC(=O)COc1ccc2c(C)cc(=O)oc2c1COC(=O)[C@@]12CC[C@@](C)(C(=O)O1)C2(C)C | 54.5 µM
CCc1cc(=O)c2ccc3c(c2o1)[C@@H](OC(=O)[C@@]12CC[C@@](C)(C(=O)O1)C2(C)C)[C@@H](OC(=O)[C@@]12CC[C@@](C)(C(=O)O1)C2(C)C)C(C)(C)O3 | 9.27 µM
Cc1cc(=O)oc2c([C@H](C)OC(=O)[C@@]34CC[C@@](C)(C(=O)O3)C4(C)C)c(OC(C)C)ccc12 | 20 µM

System: not listed separately
Test: Therapeutic index, ratio of IC50 for human MT4 cells to EC50 for multi-RT inhibitor-resistant HIV infected in human MT4 cells
Assay type: cell-based
Settings: read-out: Ratio IC50/EC50
How it was run: as §1

Structure (SMILES) | selectivity ratio
CCc1cc(=O)c2ccc3c(c2o1)[C@@H](OC(=O)[C@@]12CC[C@@](C)(C(=O)O1)C2(C)C)[C@@H](OC(=O)[C@@]12CC[C@@](C)(C(=O)O1)C2(C)C)C(C)(C)O3 | 69.9

System: Human immunodeficiency virus 1
Test: Antiviral activity against HIV1 NL4-3 infected in human MT4 cells assessed as inhibition of viral p24 antigen production after 4 days by ELISA
Assay type: functional, organism-based
Settings: Human immunodeficiency virus 1, NL4-3, MT4, 96 h
How it was run: as §1

Structure (SMILES) | EC50
CCOc1ccc2c(C)cc(=O)oc2c1COC(=O)[C@@]12CC[C@@](C)(C(=O)O1)C2(C)C | > 32.3 µM
Cc1cc(=O)oc2c([C@H](COC(=O)[C@@]34CC[C@@](C)(C(=O)O3)C4(C)C)OC(=O)[C@@]34CC[C@@](C)(C(=O)O3)C4(C)C)c(OC(C)C)ccc12 | > 20 µM
Cc1cc(=O)oc2c(CN(C)C(=O)[C@@]34CC[C@@](C)(C(=O)O3)C4(C)C)c(OC(C)C)ccc12 | 5.66 µM
COc1ccc(N(Cc2c(OC(C)C)ccc3c(C)cc(=O)oc23)C(=O)[C@@]23CC[C@@](C)(C(=O)O2)C3(C)C)cc1 | 4.69 µM
Cc1cc(=O)oc2c(CNC(=O)[C@@]34CC[C@@](C)(C(=O)O3)C4(C)C)c(OC(C)C)ccc12 | > 25 µM
Cc1cc(=O)oc2c(CSC(=O)[C@@]34CC[C@@](C)(C(=O)O3)C4(C)C)c(OC(C)C)ccc12 | 4.67 µM
COc1ccc2c(C)cc(=O)oc2c1COC(=O)[C@@]12CC[C@@](C)(C(=O)O1)C2(C)C | > 36.6 µM
Cc1cc(=O)oc2cc(OC(C)(C)[C@@H](COC(=O)[C@@]34CC[C@@](C)(C(=O)O3)C4(C)C)OC(=O)[C@@]34CC[C@@](C)(C(=O)O3)C4(C)C)ccc12 | > 20 µM
COC(=O)COc1ccc2c(C)cc(=O)oc2c1COC(=O)[C@@]12CC[C@@](C)(C(=O)O1)C2(C)C | > 44.6 µM
CCc1cc(=O)c2ccc3c(c2o1)[C@@H](OC(=O)[C@@]12CC[C@@](C)(C(=O)O1)C2(C)C)[C@@H](OC(=O)[C@@]12CC[C@@](C)(C(=O)O1)C2(C)C)C(C)(C)O3 | 0.08 µM
Cc1cc(=O)oc2c([C@H](C)OC(=O)[C@@]34CC[C@@](C)(C(=O)O3)C4(C)C)c(OC(C)C)ccc12 | > 20 µM

System: not listed separately
Test: Therapeutic index, ratio of IC50 for human MT4 cells to EC50 for HIV1 NL4-3 infected in human MT4 cells
Assay type: cell-based
Settings: read-out: Ratio IC50/EC50
How it was run: as §1

Structure (SMILES) | selectivity ratio
CCOc1ccc2c(C)cc(=O)oc2c1COC(=O)[C@@]12CC[C@@](C)(C(=O)O1)C2(C)C | 1.87
Cc1cc(=O)oc2c(CN(C)C(=O)[C@@]34CC[C@@](C)(C(=O)O3)C4(C)C)c(OC(C)C)ccc12 | 8
COc1ccc(N(Cc2c(OC(C)C)ccc3c(C)cc(=O)oc23)C(=O)[C@@]23CC[C@@](C)(C(=O)O2)C3(C)C)cc1 | 15
Cc1cc(=O)oc2c(CNC(=O)[C@@]34CC[C@@](C)(C(=O)O3)C4(C)C)c(OC(C)C)ccc12 | 1
Cc1cc(=O)oc2c(CSC(=O)[C@@]34CC[C@@](C)(C(=O)O3)C4(C)C)c(OC(C)C)ccc12 | 12
COc1ccc2c(C)cc(=O)oc2c1COC(=O)[C@@]12CC[C@@](C)(C(=O)O1)C2(C)C | 1.71
COC(=O)COc1ccc2c(C)cc(=O)oc2c1COC(=O)[C@@]12CC[C@@](C)(C(=O)O1)C2(C)C | 1.22

System: not listed separately
Test: Therapeutic index, ratio of IC50 for human MT2 cells to EC50 for HIV1 3B infected in human MT2 cells
Assay type: cell-based
Settings: read-out: Ratio IC50/EC50

Structure (SMILES) | selectivity ratio
Cc1cc(=O)oc2c3c(ccc12)OC(C)(C)[C@H](OC(=O)[C@@]12CC[C@@](C)(C(=O)O1)C2(C)C)[C@@H]3OC(=O)[C@@]12CC[C@@](C)(C(=O)O1)C2(C)C | 301
CCOc1c(C(C)=O)ccc2c1[C@@H](OC(=O)[C@@]13CC[C@@](C)(C(=O)O1)C3(C)C)[C@@H](OC(=O)[C@@]13CC[C@@](C)(C(=O)O1)C3(C)C)C(C)(C)O2 | 208
